The test system of series [1] is A498. The experiment in a line: Cytotoxicity against human A-498 cells after 7 days by MTT assay. The format is functional. The settings on record: A498, 168 h, read-out: ED50 (the source's name). A digest of the protocol: (§1)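 Seven-day in vitro MTT cytotoxicity test on human tumour lines, run with adriamycin as positive control under standard protocols. Cell line origins: A-549 lung carcinoma, MCF-7 breast carcinoma, HT-29 colon adenocarcinoma, A-498 kidney carcinoma, PC-3 prostate adenocarcinoma, MIA PaCa-2 pancreatic carcinoma.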
On the technique in general: Tetrazolium assays rely on reduction of a dye to a coloured formazan, in cell work by metabolically active cells.

In series [2] the test system is A549. The series is described as follows: Cytotoxicity against human A549 cells after 7 days by MTT assay. The format is functional. The settings on record: A549, 168 h, read-out: ED50 (the source's name). In a few lines:
as §1

Series [3] deals with MIA PaCa-2. The series is described as follows: Cytotoxicity against human MIA PaCa2 cells after 7 days by MTT assay. The class given is functional. A digest of the protocol: as §1
In series [4] the test system is PC-3. The experiment in a line: Cytotoxicity against human PC-3 cells after 7 days by MTT assay. The format is functional. In a few lines:
as §1

Series [5] concerns MCF7. The experiment in a line: Cytotoxicity against human MCF7 cells after 7 days by MTT assay. The format is functional. The following applies: MCF7, 168 h, read-out: ED50 (the source's name). A digest of the protocol:
as §1

Series [6] relates to HT-29. The experiment in a line: Cytotoxicity against human HT-29 cells after 7 days by MTT assay. The format is functional. In a few lines:
as §1

In series [7] the test system is Artemia. The series is described as follows: Toxicity in brine shrimp. The class given is organism-based. The following applies: in vivo. In a few lines:
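Brine shrimp lethality test (BST) on brine shrimp larvae, run routinely on extracts, fractions and isolated compounds, with lethality as the read-out.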

The structures appear in SMILES notation. In brackets after ≈: the same amount, converted by molar mass.

In the case of `COc1cccc2c1C(=O)c1c(O)c3c(c(O)c1C2=O)C[C@@](O)(C(=O)CO)C[C@@H]3O[C@H]1C[C@H](N)[C@H](O)[C@H](C)O1` [DOXORUBICIN], the EC50 in series [1] came to 0.00286 µg/mL (≈ 0.00526 µM); in series [2], 0.00622 µg/mL (≈ 0.0114 µM); in series [3] (Homo sapiens, MIA PaCa-2, 168 h, read-out: ED50 (the source's name)), 0.0061 µg/mL (≈ 0.0112 µM); in series [4] (Homo sapiens, PC-3, 168 h, read-out: ED50 (the source's name)), 0.0577 µg/mL (≈ 0.106 µM); in series [5] it was 0.953 µg/mL (≈ 1.75 µM); in series [6] (Homo sapiens, HT-29, 168 h, read-out: ED50 (the source's name)) it was 0.0287 µg/mL (≈ 0.0528 µM).
For the compound `CCCCCCCCCC[C@@H](O)[C@H]1CC[C@@H]([C@H]2CC[C@H]([C@H](O)CCCCC(O)CCCCC[C@@H](O)CC3=C[C@H](C)OC3=O)O2)O1` (stereo not given in full), the EC50 worked out at 0.0362 µg/mL (≈ 0.0567 µM) in series [1], 1.54 µg/mL (≈ 2.41 µM) in series [2] and 3.79 µg/mL (≈ 5.93 µM) in series [5]. Besides, the figures for the ED50 in series [3], in series [4] and in series [6] were 2.01 ×10⁻⁴ ug/ml, 2.01 ×10⁻⁴ ug/ml and 1.54 ×10⁻⁶ ug/ml, respectively. The LC50 in series [7] turned out to be 7 ×10⁻² ug/ml.
`CCCCCCCCCC[C@@H](O)[C@H]1CC[C@H]([C@H]2C[C@@H](O)[C@H]([C@H](O)CCCCCCCCCC[C@@H](O)CC3=C[C@H](C)OC3=O)O2)O1` [ASIMITRIN]: the EC50 in series [1] amounted to 0.75 µg/mL (≈ 1.17 µM); in series [2], 1.19 µg/mL (≈ 1.86 µM); in series [5], 2.12 µg/mL (≈ 3.32 µM). Also, the values for the ED50 in series [3], in series [4] and in series [6] were 2.11 ×10⁻⁴ ug/ml, 1.72 ×10⁻⁶ ug/ml and 1.19 ×10⁻⁴ ug/ml, respectively. Further, in series [7], the LC50 is reported as 2.07 ×10⁻² ug/ml.

Values taken from ChEMBL document CHEMBL1142577, “Asimitrin and 4-hydroxytrilobin, new bioactive annonaceous acetogenins from the seeds of Asimina triloba possessing a bis-tetrahydrofuran ring” (J Nat Prod, 2005).
